Assay outcomes (PubChem BioAssay)
SR-BI DiI-HDL act: activators of SR-BI mediated DiI-HDL uptake, primary screen, ldlA[mSR-BI] CHO cells, DiI fluorescence | 3 h; 100 = double the neutral-control signal | 0.096% of 320,000 active | activation, % at 12.5 µM;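 active = mean replicate activation of at least 60% and every replicate at or above 60%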;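 also: 0% = median plate neutral-control signal and 100% = twice that signal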
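Material: SR-BI-overexpressing, LDLR-lacking CHO cells | Dosing: Single compound concentration, delivered by pin transfer | Probe or stimulus: Labelled HDL, 10 µg/mL | Signal: Bottom-read cell fluorescence after medium removal, ex 550/em 595 nm | Schedule: 3 h, 37 °C | Evaluation: HDL uptake via cellular fluorescence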
AHR activator: AHR activators, primary screen, cell-based, luminescence, luciferase reporter, human; Aryl hydrocarbon receptor (Homo sapiens), P35869; AHR-responsive luciferase reporter cells; activation, % at 5 µM; 2.5% of 320,000 active; AID 2796, 2010; in the data active = activation above about 47%;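 also: 0% = vehicle wells and 100% = reference agonist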
GASC-1 inh: inhibitors of GASC-1 histone demethylase, primary screen, biochemical, fluorescence, DELFIA europium. GST-JMJD2C(1-420) H3K9me3 demethylation. inhibition, % at 2.35 µM. 0.069% of 330,000 active. Lysine-specific demethylase 4C (Homo sapiens), Q9H3R0. AID 2099, 2009;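 active = more than half of a compound's replicate wells show inhibition beyond 50%, single wells judged on their own value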;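 also: signal counts dimethyl H3K9 product captured on neutravidin plate; 0% = median of DMSO wells and 100% = 0.3 times that DMSO median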
Target sequence (Q9H3R0 1-420 limits assumed): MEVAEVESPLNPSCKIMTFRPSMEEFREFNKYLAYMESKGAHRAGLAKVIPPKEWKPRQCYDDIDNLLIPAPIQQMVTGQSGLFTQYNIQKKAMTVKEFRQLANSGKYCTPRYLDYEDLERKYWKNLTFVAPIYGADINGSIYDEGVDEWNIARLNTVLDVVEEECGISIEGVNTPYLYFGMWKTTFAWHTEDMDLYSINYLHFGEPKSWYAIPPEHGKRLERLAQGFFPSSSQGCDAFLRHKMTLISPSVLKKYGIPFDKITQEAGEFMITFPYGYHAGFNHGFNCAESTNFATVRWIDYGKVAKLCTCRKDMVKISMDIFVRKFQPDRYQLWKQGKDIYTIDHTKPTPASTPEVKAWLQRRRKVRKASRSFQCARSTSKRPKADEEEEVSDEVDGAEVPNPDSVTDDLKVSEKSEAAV
GAA850 FXN act: FXN promoter activators, primary screen, cell-based, luciferase luminescence, HEK293 lucGAA850. HEK293 lucGAA850 FXN promoter luciferase reporter, 24 h; percent of 10 µM SAHA response. activation, % at 6 µM. 0.56% of 360,000 active. AID 540364, 2011;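 active = activation above the average of all compounds screened plus 3 SD, cutoff fixed separately per campaign, cut at about 7.5% in these data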;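 also: 0% = DMSO wells and 100% = 10 µM SAHA wells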
SR-BI HDL uptake: inhibitors of SR-BI mediated HDL lipid uptake, primary screen, ldlA[mSR-BI] cells, fluorescence, single point; ldlA[mSR-BI] CHO cells, DiI-HDL uptake fluorescence, 3 h; Scavenger receptor class B member 1 (Mus musculus), Q61009; AID 488896, 2010; inhibition, % at 12.5 µM; 0.96% of 320,000 active;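 active = mean replicate inhibition of at least 70% and a set share of replicates each scoring 70 or more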;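 also: 0% = median of neutral control wells and 100% = median of positive control wells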
* marks the source's active call; other numbers are inactive results. A selection: hits, their analogues and other compounds. The true share with any hit is near 3.7%.

COc1ccc(/C=C2\Sc3ccc(C(=O)NCc4cccnc4)cc3N(C)C2=O)cc1OC was read as SR-BI DiI-HDL act -74, AHR activator 20, GASC-1 inh -9, GAA850 FXN act 3 and SR-BI HDL uptake 74*.
Screening CCOc1ccc(/C=C/C2=CC(C)(C)NC(=S)N2)cc1 returned SR-BI DiI-HDL act -69, AHR activator 22, GASC-1 inh 5, GAA850 FXN act 0 and SR-BI HDL uptake 69.
For CC(C)(C)OC(=O)C[C@@H]1C/C=C\C[C@H](CC(=O)NCCO)C(=O)NC[C@@H](c2ccccc2)OC1=O the results were SR-BI DiI-HDL act 40, AHR activator 1, GASC-1 inh -3, GAA850 FXN act 1 and SR-BI HDL uptake -40.
Screening Cc1cc(C)cc(SCc2noc(C(=O)NCCC(C)C)c2C(=O)NCCC(C)C)c1 returned SR-BI DiI-HDL act 9, AHR activator 5, GASC-1 inh -2, GAA850 FXN act 0 and SR-BI HDL uptake -9.
CC/C(=N/NC(=O)c1ccccc1O)c1c(C)[nH]n(-c2ccccc2)c1=O was read as SR-BI DiI-HDL act -137, AHR activator -1, GASC-1 inh 10, GAA850 FXN act 2 and SR-BI HDL uptake 137*.
For CCN(CC)S(=O)(=O)c1ccc(-c2nnc(SCc3nnc(-c4ccc(C)cc4)o3)o2)cc1 the results were SR-BI DiI-HDL act -39, AHR activator 0, GASC-1 inh 14, GAA850 FXN act -1 and SR-BI HDL uptake 39.
Cc1[nH]n(-c2ccccc2)c(=O)c1C(C[N+](=O)[O-])c1ccccc1Cl (stereo not drawn) was read as SR-BI DiI-HDL act 12, AHR activator 68*, GASC-1 inh 13, GAA850 FXN act 2 and SR-BI HDL uptake -12.
Screening CC(=O)NC1CCC(OC(=O)Nc2ccccc2)CC1 (stereo not drawn) returned SR-BI DiI-HDL act -4, GAA850 FXN act 2 and SR-BI HDL uptake 4.
For CC1(C(=O)NS(=O)(=O)c2ccc(Br)cc2)CCN1C(=O)Cc1cccs1 (stereo not drawn) the results were GAA850 FXN act 1.
For COc1cc(NC(=O)c2ccno2)cc(C(=O)Nc2cccc(C(F)(F)F)c2)c1 the results were SR-BI DiI-HDL act -16, AHR activator 64*, GASC-1 inh 3, GAA850 FXN act 4 and SR-BI HDL uptake 16.
`COc1ccc(-c2nc(NC3=NCCCCC3)sc2C)cc1` gave SR-BI DiI-HDL act -46, AHR activator 73*, GASC-1 inh -13, GAA850 FXN act 2 and SR-BI HDL uptake 46.
Screening COC(=O)c1cn[nH]c1NC(=S)Nc1ccc(C)cc1Cl returned SR-BI DiI-HDL act -10, AHR activator 2, GASC-1 inh -5, GAA850 FXN act 2 and SR-BI HDL uptake 10.
For NNC(=O)c1cc2c(N3CCC(Cc4ccccc4)CC3)ncnc2s1 the results were SR-BI DiI-HDL act -80, AHR activator 13, GASC-1 inh 4, GAA850 FXN act 1 and SR-BI HDL uptake 80*.
For COc1cc(-c2nc3n(n2)C(c2ccc(F)cc2)C2=C(CCCC2=O)N3)cc(OC)c1OC (stereo not drawn) the results were SR-BI DiI-HDL act -8, AHR activator 82*, GASC-1 inh 1, GAA850 FXN act 1 and SR-BI HDL uptake 8.
`O=C(CCN1C(=O)/C(=C\c2ccccc2)SC1=S)NNC(=O)c1ccccc1O` gave SR-BI DiI-HDL act -99, AHR activator 5, GASC-1 inh 10, GAA850 FXN act -1 and SR-BI HDL uptake 99*.
For CN(C(=O)COc1ncnc2ccccc12)C1CCCCC1 the results were SR-BI DiI-HDL act 2, AHR activator 2, GASC-1 inh 3, GAA850 FXN act 0 and SR-BI HDL uptake -2.
COc1ccc(NC(=O)c2ccc3nc(-c4ccccc4)c(-c4ccccc4)nc3c2)c(OC)c1 was read as SR-BI DiI-HDL act -76, AHR activator 0, GASC-1 inh inactive, GAA850 FXN act 2 and SR-BI HDL uptake 76*.
`O=C(CSc1nc(O)c(-c2ccccc2)c(=O)[nH]1)N1CCOCC1` gave SR-BI DiI-HDL act 14, AHR activator -1, GASC-1 inh 4, GAA850 FXN act 2 and SR-BI HDL uptake -14.
`CCN1C(=O)[C@H]2[C@@H](c3ccc(-c4ccc(C(C)=O)cc4)cc3)N[C@@](C)(C(=O)OC)[C@H]2C1=O` gave SR-BI DiI-HDL act -3, AHR activator 1, GAA850 FXN act 0 and SR-BI HDL uptake 3.
COC(=O)Cn1c(=NC(=O)c2cc(OC)cc(OC)c2)sc2cc(OC)ccc21 was read as SR-BI DiI-HDL act -62, AHR activator 0, GASC-1 inh 6, GAA850 FXN act 1 and SR-BI HDL uptake 62.
